In PMC11626521 (RSC Advances, 2024):

Columns and labels:
Test in all cases: anti-proliferation assay
HGC-27 = type: cell-based, human
Summary of the method: (§1)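 Seeding was 4000 cells per well, with overnight adherence. Media: HGC-27 and GES-1 in RPMI 1640; HT-29 and HCT-116 in McCoy's 5A; HeLa in DMEM; all with 10% FBS and 1% penicillin–streptomycin, 37 °C, 5% CO2. Test compounds ran 0–500 μM in 3-fold dilutions for 72 h. Read-out was CCK8 (0.5 mM WST-8, 10 μM PMS) for 0.5–2 h, absorbance 450 nm, IC50 from viability. SI = IC50(GES-1)/IC50(HGC-27).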

HT-29 = type: cell-based, human; conditions: read-out: IC50 HT-29; 72 h treatment, CCK8
Summary of the method: as §1

HeLa = type: cell-based, human; conditions: read-out: IC50 HeLa; 72 h treatment, CCK8
Summary of the method: as §1

HCT-116 = type: cell-based, human; conditions: read-out: IC50 HCT-116; 72 h treatment, CCK8
Summary of the method: as §1

GES-1 = type: cell-based; conditions: read-out: IC50 GES-1; normal human gastric mucosa cell line, 72 h treatment, CCK8
Summary of the method: as §1

IC50 (HT-29): 4.6 ± 0.55 µM
IC50 (HeLa): 3.43 ± 0.33 µM
IC50 (HCT-116): 3.32 ± 0.3 µM
Compound: O=c1[nH]cc(F)c(=O)[nH]1 [5-FU]
SI (GES-1/HGC-27) (HGC-27; SI = IC50 (GES-1)/IC50 (HGC-27)): 0.85
IC50 (HGC-27; read-out: IC50 HGC-27, 72 h treatment, CCK8): 4.75 ± 0.18 µM
IC50 (GES-1): 4.03 ± 0.19 µM
